# Published values collected from several papers.
# Lines come from different studies, so protocols differ.
# Cell line: PANC-1
# Effect on: cell growth or viability
SMILES,technique,time,endpoint,result
COc1c2c(cc3c1OCO3)[C@]13C=C[C@H](OC)C[C@H]1N(C2)C[C@H]3OC(=O)c1cccc(C)c1,WST-1,,IC50,> 10 µM
CC(=O)c1ccc(N=Nc2c(C(=O)O)cc(O)c(O)c2O)cc1,MTT,,IC50,12.7 µM
Cc1ccc2[nH]c(=O)c3cc(C(=O)NCCCN(C)Cc4ccccc4)sc3c2c1,MTT,24 h,IC50,16.8 µM
CC(C)C[C@H](NC(=O)[C@H](Cc1ccccc1)NC(=O)c1cnccn1)B(O)O,ATP luminescence,,IC50,0.01 µM
O=C(O)/C=C/c1ccc(O)c(O)c1,MTT,,IC50,4.1 µM
CCN(CC)CCCC(C)Nc1cnc(C(=O)Nc2cc(F)cc3cccnc23)cn1 (centres unmarked),MTT,,IC50,7.2 µM
COc1ccc(C(=O)O[C@@H]2CN3Cc4c(cc5c(c4OC)OCO5)[C@@]24C=C[C@H](OC)C[C@@H]34)cc1,WST-1,,IC50,> 10 µM
Cc1ncsc1-c1ccc(CNC(=O)[C@@H]2C[C@@H](O)CN2C(=O)[C@@H](NC(=O)CCCCCCCCCCCC(=O)NCCCCC#Cc2cccc(-c3nn(-c4nc(C(=O)O)cs4)c(CC4CC4)c3Cc3ccc(S(N)(=O)=O)cc3)c2)C(C)(C)C)cc1,CCK-8,72 h,GI50,16.1 µM
CNc1ncc2cc(-c3ccc(-c4cccc(C)n4)cc3Cl)c(=O)n(C[C@H]3OC[C@H](N)CO3)c2n1,MTT,24 h,IC50,23.2 µM
COc1cc(Nc2nccc(-c3cnn4nc(OC)ccc34)n2)cc(C(F)(F)F)c1,ATP luminescence,,IC50,0.76 µM
CC(=O)c1ccc(/N=N/c2cc(/C=C/C(=O)O)ccc2O)cc1,MTT,,IC50,> 50 µM
COc1cccc(C(=O)O[C@@H]2CN3Cc4c(cc5c(c4OC)OCO5)[C@@]24C=C[C@H](OC)C[C@@H]34)c1,WST-1,,IC50,8.7 µM
COc1cccc2c1C(=O)c1c(O)c3c(c(O)c1C2=O)C[C@@](O)(C(=O)CO)C[C@@H]3O[C@H]1C[C@H](N)[C@H](O)[C@H](C)O1,WST-1,72 h,IC50,0.53 µM
O=C(O)c1cc(O)c(O)c(O)c1,MTT,,IC50,17.9 µM
